Starred links: 1 amine or outer side, 2 acyl side, 3 side chain; linkers in the order of their positions; H or OH if unused. Positions of bridges follow the written chain, without caps; N, C: chain ends. Non-standard residues stand in square brackets, D forms with d. Residues, ends and D or L forms follow the SMILES beside them. Chains are numbered I, II in the order given. NHNH = N(N[*:2])[*:1]
Legend:
[1] = target: Mu-type opioid receptor (Cavia porcellus, UniProt P97266); assay: Activity at mu opioid receptor in longitudinal muscle myenteric plexus from guinea pig ileum; type: functional, tissue-based
Mu-type opioid receptor (Cavia porcellus, UniProt P97266), sequence (P97266 whole entry): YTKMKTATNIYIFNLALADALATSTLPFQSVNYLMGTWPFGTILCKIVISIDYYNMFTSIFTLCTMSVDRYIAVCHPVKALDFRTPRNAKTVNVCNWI
Summary of the method: (§1)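 Isolated tissue bioassays, mouse vas deferens for delta and guinea pig ileum LMMP for mu. Data fitted to the Hill equation by computerized non-linear least squares, giving IC50, relative potency and their standard errors. IC50 is the mean of at least four experiments.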

[2] = target: Mu-type opioid receptor (Rattus norvegicus, UniProt P33535); assay: Agonistic efficacy at rat mu opioid receptor by [35S]GTPgammaS binding assay
Mu-type opioid receptor (Rattus norvegicus, UniProt P33535), sequence (P33535 whole entry): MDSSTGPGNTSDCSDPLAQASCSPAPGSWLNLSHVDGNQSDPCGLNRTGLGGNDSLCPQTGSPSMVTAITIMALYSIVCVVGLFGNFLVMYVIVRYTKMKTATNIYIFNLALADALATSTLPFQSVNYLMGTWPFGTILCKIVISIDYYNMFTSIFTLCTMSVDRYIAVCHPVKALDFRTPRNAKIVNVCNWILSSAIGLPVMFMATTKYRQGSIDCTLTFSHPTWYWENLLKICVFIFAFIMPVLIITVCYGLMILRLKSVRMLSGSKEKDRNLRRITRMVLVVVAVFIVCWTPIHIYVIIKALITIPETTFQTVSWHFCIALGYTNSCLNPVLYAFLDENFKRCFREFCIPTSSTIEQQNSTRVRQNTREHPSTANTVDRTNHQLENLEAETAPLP

[3] = target: Mu-type opioid receptor (Homo sapiens, UniProt P35372); assay: Displacement of [3H]DAMGO from mu opioid receptor
Mu-type opioid receptor (Homo sapiens, UniProt P35372), sequence (P35372 whole entry): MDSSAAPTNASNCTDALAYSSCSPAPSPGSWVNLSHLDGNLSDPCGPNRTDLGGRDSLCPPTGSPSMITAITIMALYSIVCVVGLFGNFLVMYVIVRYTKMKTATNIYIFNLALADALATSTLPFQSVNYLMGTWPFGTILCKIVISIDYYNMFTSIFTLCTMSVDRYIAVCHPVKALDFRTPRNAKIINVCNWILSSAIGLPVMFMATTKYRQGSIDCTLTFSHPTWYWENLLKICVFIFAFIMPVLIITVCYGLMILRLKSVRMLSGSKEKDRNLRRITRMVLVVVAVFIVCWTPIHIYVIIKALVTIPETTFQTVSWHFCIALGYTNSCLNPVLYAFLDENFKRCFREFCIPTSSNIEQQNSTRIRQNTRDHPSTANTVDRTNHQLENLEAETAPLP
Summary of the method: (§2)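 Competition binding on membranes from transfected cells stably expressing the mu or delta opioid receptor. Radioligands were [3H]DAMGO for mu and [3H]DPDPE for delta.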

[4] = target: T1, Delta-type opioid receptor (Homo sapiens, UniProt P41143); assay: Agonistic efficacy at human delta opioid receptor by [35S]GTP-gammaS binding assay; type: functional
T1 sequence (P41143 whole entry): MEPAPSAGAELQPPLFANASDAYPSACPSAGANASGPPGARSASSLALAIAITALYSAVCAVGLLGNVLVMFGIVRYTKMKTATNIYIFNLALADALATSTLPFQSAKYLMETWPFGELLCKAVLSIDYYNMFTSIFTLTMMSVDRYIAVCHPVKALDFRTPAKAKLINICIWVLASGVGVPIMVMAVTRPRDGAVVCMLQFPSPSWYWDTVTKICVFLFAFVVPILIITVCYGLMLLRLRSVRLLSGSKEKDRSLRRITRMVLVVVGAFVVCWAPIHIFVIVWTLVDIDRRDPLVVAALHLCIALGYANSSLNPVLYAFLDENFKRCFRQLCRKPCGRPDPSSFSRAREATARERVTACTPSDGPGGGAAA
Summary of the method: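 Cells expressing human DOR (delta) or rat MOR (mu) incubated with increasing test-compound concentrations and 0.1 nM [35S]GTP-gamma-S in assay buffer, duplicates, 90 min at 30 °C. Stopped by vacuum filtration through GF/B filters pretreated with assay buffer, then four washes with ice-cold 15 mM Tris/120 mM NaCl pH 7.4. Bound radioactivity counted by liquid scintillation after overnight extraction; Emax read as agonist-stimulated binding.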

[5] = target: Delta-type opioid receptor (Mus musculus, UniProt P32300); assay: Activity at delta opioid receptor in mouse vas deferens; type: functional, tissue-based; summary of the method: as §1
Delta-type opioid receptor (Mus musculus, UniProt P32300), sequence (P32300 whole entry): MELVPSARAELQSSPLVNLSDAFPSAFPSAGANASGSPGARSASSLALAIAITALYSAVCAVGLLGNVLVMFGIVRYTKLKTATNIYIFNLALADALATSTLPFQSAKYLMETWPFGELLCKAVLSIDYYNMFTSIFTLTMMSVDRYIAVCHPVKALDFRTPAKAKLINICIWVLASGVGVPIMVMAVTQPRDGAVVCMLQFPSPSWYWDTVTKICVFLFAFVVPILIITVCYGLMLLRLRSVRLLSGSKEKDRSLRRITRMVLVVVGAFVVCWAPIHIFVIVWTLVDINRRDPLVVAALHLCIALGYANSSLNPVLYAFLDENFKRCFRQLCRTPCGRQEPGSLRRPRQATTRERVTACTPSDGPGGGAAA

[6] = target: T1, Delta-type opioid receptor; assay: Displacement of [3H]DPDPE from delta opioid receptor; summary of the method: as §2

| Compound | IC50 [1] [nM] | IC50 [2] [nM] | IC50 [3] [nM] | Emax [4] [%] | IC50 [4] [nM] | IC50 [5] [nM] | IC50 [6] [nM] |
| --- | --- | --- | --- | --- | --- | --- | --- |
| N[C@@H](Cc1ccc(O)cc1)C(=O)N[C@H]1CSSC[C@H](NC(=O)[C@@H](N)Cc2ccc(O)cc2)C(=O)NCC(=O)N[C@@H](Cc2ccccc2)C(=O)NNC(=O)[C@H](Cc2ccccc2)NC(=O)CNC1=O (I: H-YCGF / II: H-YCGF; disulfide I:2-II:2; linker I:C-II:C via NHNH) | 420 | 120 | 130 | 58 | 260 | 570 | 53 |
| N[C@@H](Cc1ccc(O)cc1)C(=O)N[C@@H]1CSSC[C@@H](NC(=O)[C@@H](N)Cc2ccc(O)cc2)C(=O)NCC(=O)N[C@@H](Cc2ccccc2)C(=O)NNC(=O)[C@H](Cc2ccccc2)NC(=O)CNC1=O (I: H-Y[dC]GF / II: H-Y[dC]GF; disulfide I:2-II:2; linker I:C-II:C via NHNH) | 25 | 0.2 | 0.6 | 100 | 0.87 | 9.9 | 0.87 |
| C[C@@H](NC(=O)[C@@H](N)Cc1ccc(O)cc1)C(=O)NCC(=O)N[C@@H](Cc1ccccc1)C(=O)NNC(=O)[C@H](Cc1ccccc1)NC(=O)CNC(=O)[C@@H](C)NC(=O)[C@@H](N)Cc1ccc(O)cc1 [BIPHALIN] | – | 6 | – | 27 | – | – | – |
